Measurements: ChEMBL document CHEMBL2040714, “Synthesis of methylated quercetin derivatives and their reversal activities on P-gp- and BCRP-mediated multidrug resistance tumour cells” (Eur J Med Chem, 2012)

species: Homo sapiens; experiment: Reversal of p-glycoprotein-mediated drug resistant in human LCC-6/MDR cells assessed as potentiation of paclitaxel-induced cytotoxicity at 1 uM after 5 days by MTS assay; assay type: cell-based; details: not given
How it was run: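 LCC6MDR cells (6000/well, DMEM with 10% FBS) given paclitaxel over a range of doses, with or without 1 μM modulator, for 5 days at 37 °C; MTS read-out. IC50 from dose–response curves, and RF = IC50 without / IC50 with 1.0 μM modulator. N = 2–4 independent experiments, mean ± SEM.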

SMILES	fold change (FC)
COc1cc(OC)c2c(=O)c(OCCn3cnc4c(N)ncnc43)c(-c3ccc(OC)c(OC)c3)oc2c1	1.1
COc1cc(OC)c2c(=O)c(O[C@@H]3O[C@H](CO[C@@H]4O[C@@H](C)[C@H](OC)[C@@H](OC)[C@H]4OC)[C@@H](OC)[C@H](OC)[C@H]3OC)c(-c3ccc(OC)c(OC)c3)oc2c1	1
COc1cc(OC)c2c(=O)c(OCc3cc(OC)c(OC)c(OC)c3)c(-c3ccc(OC)c(OC)c3)oc2c1	9.6
COc1cc(OC)c2c(=O)c(OC)c(-c3ccc(OC)c(OC)c3)oc2c1	1.9
COc1cc(OC)c2c(=O)c(OCCOc3cc4c(Nc5ccc(F)c(Cl)c5)ncnc4cc3OC)c(-c3ccc(OC)c(OC)c3)oc2c1	1.5
COc1ccc(C(=O)OCCOc2c(-c3ccc(OC)c(OC)c3)oc3cc(OC)cc(OC)c3c2=O)cc1	11.3
COc1cc(OC)c2c(=O)c(O)c(-c3ccc(OC)c(OC)c3)oc2c1	1.7
COc1cc(O)c2c(=O)c(OC)c(-c3ccc(OC)c(OC)c3)oc2c1 [RETUSIN]	3.7
COc1cc(OC)c2c(=O)c(OC(=O)c3cc(OC)c(OC)c(OC)c3)c(-c3ccc(OC)c(OC)c3)oc2c1	2.1

system: L929; experiment: Cytotoxicity against mouse L929 cells after 5 days by MTS assay; assay type: cell-based; details: L929, 120 h
How it was run: (§1)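 Cells seeded in 96-well plates (6000/well for LCC6 and LCC6MDR) and exposed to a range of derivative concentrations, dissolved in DMSO at no more than 1% final, for 5 days at 37 °C. Viability read by MTS; IC50 taken from dose–response curves. Three repeats, mean ± SEM. LCC6 lines grown in DMEM with 10% heat-inactivated FBS; L929 is a mouse fibroblast line.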

SMILES	IC50
COc1cc(OC)c2c(=O)c(OCCn3cnc4c(N)ncnc43)c(-c3ccc(OC)c(OC)c3)oc2c1	> 100 µM
COc1cc(OC)c2c(=O)c(O[C@@H]3O[C@H](CO[C@@H]4O[C@@H](C)[C@H](OC)[C@@H](OC)[C@H]4OC)[C@@H](OC)[C@H](OC)[C@H]3OC)c(-c3ccc(OC)c(OC)c3)oc2c1	> 100 µM
COc1cc(OC)c2c(=O)c(OCc3cc(OC)c(OC)c(OC)c3)c(-c3ccc(OC)c(OC)c3)oc2c1	17.6 µM
COc1cc(OC)c2c(=O)c(OC)c(-c3ccc(OC)c(OC)c3)oc2c1	> 100 µM
COc1cc(OC)c2c(=O)c(OCCOc3cc4c(Nc5ccc(F)c(Cl)c5)ncnc4cc3OC)c(-c3ccc(OC)c(OC)c3)oc2c1	> 100 µM
COc1ccc(C(=O)OCCOc2c(-c3ccc(OC)c(OC)c3)oc3cc(OC)cc(OC)c3c2=O)cc1	> 100 µM
COc1cc(OC)c2c(=O)c(O)c(-c3ccc(OC)c(OC)c3)oc2c1	> 100 µM
COc1cc(O)c2c(=O)c(OC)c(-c3ccc(OC)c(OC)c3)oc2c1 [RETUSIN]	> 100 µM
COc1cc(OC)c2c(=O)c(OC(=O)c3cc(OC)c(OC)c(OC)c3)c(-c3ccc(OC)c(OC)c3)oc2c1	74.1 µM

molecular target: T1, Broad substrate specificity ATP-binding cassette transporter ABCG2 (Homo sapiens, UniProt Q9UNQ0); experiment: Reversal of BCRP-mediated drug resistant in human MCF7-MX100 cells assessed as potentiation of topotecan-induced cytotoxicity at 1 uM after 5 days by MTS assay; assay type: cell-based; details: mcf7-mx100, 120 h
T1 sequence (Q9UNQ0 whole entry): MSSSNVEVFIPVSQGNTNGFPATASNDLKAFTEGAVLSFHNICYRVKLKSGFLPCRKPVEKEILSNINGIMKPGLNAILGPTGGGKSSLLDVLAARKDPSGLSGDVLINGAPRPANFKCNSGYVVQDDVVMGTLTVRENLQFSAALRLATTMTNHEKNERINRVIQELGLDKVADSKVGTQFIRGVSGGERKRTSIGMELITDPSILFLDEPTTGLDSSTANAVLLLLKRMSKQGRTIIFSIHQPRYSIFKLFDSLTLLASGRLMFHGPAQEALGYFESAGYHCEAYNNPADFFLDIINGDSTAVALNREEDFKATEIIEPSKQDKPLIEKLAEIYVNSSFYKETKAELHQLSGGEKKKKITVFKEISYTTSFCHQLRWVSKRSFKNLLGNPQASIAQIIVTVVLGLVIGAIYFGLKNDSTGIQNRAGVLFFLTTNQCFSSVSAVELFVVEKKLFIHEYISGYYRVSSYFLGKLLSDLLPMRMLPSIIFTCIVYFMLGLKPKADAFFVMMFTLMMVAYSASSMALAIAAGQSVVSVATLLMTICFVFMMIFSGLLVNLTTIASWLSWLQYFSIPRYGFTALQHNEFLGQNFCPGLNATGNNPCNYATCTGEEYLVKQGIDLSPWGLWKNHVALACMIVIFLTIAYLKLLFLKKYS

SMILES	fold change (FC)
COc1cc(OC)c2c(=O)c(OCCn3cnc4c(N)ncnc43)c(-c3ccc(OC)c(OC)c3)oc2c1	1.2
COc1cc(OC)c2c(=O)c(O[C@@H]3O[C@H](CO[C@@H]4O[C@@H](C)[C@H](OC)[C@@H](OC)[C@H]4OC)[C@@H](OC)[C@H](OC)[C@H]3OC)c(-c3ccc(OC)c(OC)c3)oc2c1	5.3
COc1cc(OC)c2c(=O)c(OCc3cc(OC)c(OC)c(OC)c3)c(-c3ccc(OC)c(OC)c3)oc2c1	4.7
COc1cc(OC)c2c(=O)c(OC)c(-c3ccc(OC)c(OC)c3)oc2c1	7.9
COc1cc(OC)c2c(=O)c(OCCOc3cc4c(Nc5ccc(F)c(Cl)c5)ncnc4cc3OC)c(-c3ccc(OC)c(OC)c3)oc2c1	1.2
COc1ccc(C(=O)OCCOc2c(-c3ccc(OC)c(OC)c3)oc3cc(OC)cc(OC)c3c2=O)cc1	7.3
COc1cc(OC)c2c(=O)c(O)c(-c3ccc(OC)c(OC)c3)oc2c1	6
COc1cc(O)c2c(=O)c(OC)c(-c3ccc(OC)c(OC)c3)oc2c1 [RETUSIN]	19.3
COc1cc(OC)c2c(=O)c(OC(=O)c3cc(OC)c(OC)c(OC)c3)c(-c3ccc(OC)c(OC)c3)oc2c1	9.6

system: not listed separately; experiment: Cytotoxicity against human LCC-6 cells after 5 days by MTS assay; assay type: cell-based; details: LCC-6, 120 h; how it was run: as §1

SMILES	IC50
COc1cc(OC)c2c(=O)c(OCCn3cnc4c(N)ncnc43)c(-c3ccc(OC)c(OC)c3)oc2c1	> 100 µM
COc1cc(OC)c2c(=O)c(O[C@@H]3O[C@H](CO[C@@H]4O[C@@H](C)[C@H](OC)[C@@H](OC)[C@H]4OC)[C@@H](OC)[C@H](OC)[C@H]3OC)c(-c3ccc(OC)c(OC)c3)oc2c1	> 100 µM
COc1cc(OC)c2c(=O)c(OCc3cc(OC)c(OC)c(OC)c3)c(-c3ccc(OC)c(OC)c3)oc2c1	14.5 µM
COc1cc(OC)c2c(=O)c(OC)c(-c3ccc(OC)c(OC)c3)oc2c1	> 100 µM
COc1cc(OC)c2c(=O)c(OCCOc3cc4c(Nc5ccc(F)c(Cl)c5)ncnc4cc3OC)c(-c3ccc(OC)c(OC)c3)oc2c1	> 100 µM
COc1ccc(C(=O)OCCOc2c(-c3ccc(OC)c(OC)c3)oc3cc(OC)cc(OC)c3c2=O)cc1	> 100 µM
COc1cc(OC)c2c(=O)c(O)c(-c3ccc(OC)c(OC)c3)oc2c1	> 100 µM
COc1cc(O)c2c(=O)c(OC)c(-c3ccc(OC)c(OC)c3)oc2c1 [RETUSIN]	> 100 µM
COc1cc(OC)c2c(=O)c(OC(=O)c3cc(OC)c(OC)c(OC)c3)c(-c3ccc(OC)c(OC)c3)oc2c1	> 79 µM

system: not listed separately; experiment: Cytotoxicity against multidrug resistant human LCC6MDR cells after 5 days by MTS assay; details: 120 h

SMILES	IC50
COc1cc(OC)c2c(=O)c(OCCn3cnc4c(N)ncnc43)c(-c3ccc(OC)c(OC)c3)oc2c1	> 100 µM
COc1cc(OC)c2c(=O)c(O[C@@H]3O[C@H](CO[C@@H]4O[C@@H](C)[C@H](OC)[C@@H](OC)[C@H]4OC)[C@@H](OC)[C@H](OC)[C@H]3OC)c(-c3ccc(OC)c(OC)c3)oc2c1	> 100 µM
COc1cc(OC)c2c(=O)c(OCc3cc(OC)c(OC)c(OC)c3)c(-c3ccc(OC)c(OC)c3)oc2c1	46.6 µM
COc1cc(OC)c2c(=O)c(OC)c(-c3ccc(OC)c(OC)c3)oc2c1	> 100 µM
COc1cc(OC)c2c(=O)c(OCCOc3cc4c(Nc5ccc(F)c(Cl)c5)ncnc4cc3OC)c(-c3ccc(OC)c(OC)c3)oc2c1	> 100 µM
COc1ccc(C(=O)OCCOc2c(-c3ccc(OC)c(OC)c3)oc3cc(OC)cc(OC)c3c2=O)cc1	> 100 µM
COc1cc(OC)c2c(=O)c(O)c(-c3ccc(OC)c(OC)c3)oc2c1	> 100 µM
COc1cc(O)c2c(=O)c(OC)c(-c3ccc(OC)c(OC)c3)oc2c1 [RETUSIN]	> 100 µM
COc1cc(OC)c2c(=O)c(OC(=O)c3cc(OC)c(OC)c(OC)c3)c(-c3ccc(OC)c(OC)c3)oc2c1	87.4 µM

molecular target: Multidrug resistance-associated protein 1 (Homo sapiens, UniProt P33527); experiment: Reversal of MRP1-mediated drug resistant in human 2008/MRP1 cells assessed as potentiation of doxorubicin-induced cytotoxicity at 1 uM after 5 days by MTS assay; assay type: cell-based; details: 2008/mrp1, 120 h
Sequence (P33527 whole entry): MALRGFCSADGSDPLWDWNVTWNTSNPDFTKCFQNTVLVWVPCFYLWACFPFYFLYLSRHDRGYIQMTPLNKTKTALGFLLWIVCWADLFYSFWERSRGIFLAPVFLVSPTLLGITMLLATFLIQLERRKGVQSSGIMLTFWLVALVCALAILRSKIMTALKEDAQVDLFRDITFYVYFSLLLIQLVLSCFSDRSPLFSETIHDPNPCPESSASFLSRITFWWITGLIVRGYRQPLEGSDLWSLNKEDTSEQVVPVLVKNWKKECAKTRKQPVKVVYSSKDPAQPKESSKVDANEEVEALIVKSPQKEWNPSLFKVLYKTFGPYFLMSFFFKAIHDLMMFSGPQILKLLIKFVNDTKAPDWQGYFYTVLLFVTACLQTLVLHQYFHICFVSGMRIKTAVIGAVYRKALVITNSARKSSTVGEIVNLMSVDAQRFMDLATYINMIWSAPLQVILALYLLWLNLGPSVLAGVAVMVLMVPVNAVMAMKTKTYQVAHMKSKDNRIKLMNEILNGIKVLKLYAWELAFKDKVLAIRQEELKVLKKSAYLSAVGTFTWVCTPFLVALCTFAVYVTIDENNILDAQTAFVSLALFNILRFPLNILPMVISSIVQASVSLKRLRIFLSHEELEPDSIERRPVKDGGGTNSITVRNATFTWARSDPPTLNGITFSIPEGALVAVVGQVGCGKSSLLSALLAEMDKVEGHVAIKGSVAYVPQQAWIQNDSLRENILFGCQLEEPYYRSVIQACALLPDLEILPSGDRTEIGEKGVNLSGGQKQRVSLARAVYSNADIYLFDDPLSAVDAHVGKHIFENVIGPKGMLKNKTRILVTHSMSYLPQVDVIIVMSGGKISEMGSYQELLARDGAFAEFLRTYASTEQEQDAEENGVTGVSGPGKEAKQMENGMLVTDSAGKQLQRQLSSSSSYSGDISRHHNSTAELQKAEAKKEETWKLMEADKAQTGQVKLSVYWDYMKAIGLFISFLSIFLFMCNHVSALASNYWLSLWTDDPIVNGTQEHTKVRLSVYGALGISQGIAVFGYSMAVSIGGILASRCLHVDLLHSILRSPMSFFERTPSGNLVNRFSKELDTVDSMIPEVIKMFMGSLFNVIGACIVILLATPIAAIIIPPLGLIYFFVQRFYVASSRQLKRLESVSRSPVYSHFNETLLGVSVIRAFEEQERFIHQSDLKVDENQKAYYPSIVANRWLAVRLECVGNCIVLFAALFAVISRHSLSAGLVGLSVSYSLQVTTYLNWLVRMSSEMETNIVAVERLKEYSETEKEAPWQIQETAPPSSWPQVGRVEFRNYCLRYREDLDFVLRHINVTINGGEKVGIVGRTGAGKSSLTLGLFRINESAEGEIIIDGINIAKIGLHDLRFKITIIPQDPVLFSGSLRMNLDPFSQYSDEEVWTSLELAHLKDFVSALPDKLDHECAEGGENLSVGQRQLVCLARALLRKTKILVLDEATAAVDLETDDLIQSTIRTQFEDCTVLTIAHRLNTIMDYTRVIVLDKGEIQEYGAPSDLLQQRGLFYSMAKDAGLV

SMILES	fold change (FC)
COc1cc(OC)c2c(=O)c(OCCn3cnc4c(N)ncnc43)c(-c3ccc(OC)c(OC)c3)oc2c1	0.8
COc1cc(OC)c2c(=O)c(O[C@@H]3O[C@H](CO[C@@H]4O[C@@H](C)[C@H](OC)[C@@H](OC)[C@H]4OC)[C@@H](OC)[C@H](OC)[C@H]3OC)c(-c3ccc(OC)c(OC)c3)oc2c1	1.4
COc1cc(OC)c2c(=O)c(OCc3cc(OC)c(OC)c(OC)c3)c(-c3ccc(OC)c(OC)c3)oc2c1	1.2
COc1cc(OC)c2c(=O)c(OC)c(-c3ccc(OC)c(OC)c3)oc2c1	0.8
COc1cc(OC)c2c(=O)c(OCCOc3cc4c(Nc5ccc(F)c(Cl)c5)ncnc4cc3OC)c(-c3ccc(OC)c(OC)c3)oc2c1	1
COc1ccc(C(=O)OCCOc2c(-c3ccc(OC)c(OC)c3)oc3cc(OC)cc(OC)c3c2=O)cc1	1.5
COc1cc(OC)c2c(=O)c(O)c(-c3ccc(OC)c(OC)c3)oc2c1	0.7
COc1cc(O)c2c(=O)c(OC)c(-c3ccc(OC)c(OC)c3)oc2c1 [RETUSIN]	0.7
COc1cc(OC)c2c(=O)c(OC(=O)c3cc(OC)c(OC)c(OC)c3)c(-c3ccc(OC)c(OC)c3)oc2c1	0.9

molecular target: T1, Broad substrate specificity ATP-binding cassette transporter ABCG2; experiment: Reversal of BCRP-mediated drug resistant in human HEK293/R2 cells assessed as potentiation of topotecan-induced cytotoxicity at 1 uM after 5 days by MTS assay; assay type: cell-based; details: hek293/r2, 120 h

SMILES	fold change (FC)
COc1cc(OC)c2c(=O)c(OCCn3cnc4c(N)ncnc43)c(-c3ccc(OC)c(OC)c3)oc2c1	1.2
COc1cc(OC)c2c(=O)c(O[C@@H]3O[C@H](CO[C@@H]4O[C@@H](C)[C@H](OC)[C@@H](OC)[C@H]4OC)[C@@H](OC)[C@H](OC)[C@H]3OC)c(-c3ccc(OC)c(OC)c3)oc2c1	1.5
COc1cc(OC)c2c(=O)c(OCc3cc(OC)c(OC)c(OC)c3)c(-c3ccc(OC)c(OC)c3)oc2c1	11.3
COc1cc(OC)c2c(=O)c(OC)c(-c3ccc(OC)c(OC)c3)oc2c1	8.7
COc1cc(OC)c2c(=O)c(OCCOc3cc4c(Nc5ccc(F)c(Cl)c5)ncnc4cc3OC)c(-c3ccc(OC)c(OC)c3)oc2c1	4.3
COc1ccc(C(=O)OCCOc2c(-c3ccc(OC)c(OC)c3)oc3cc(OC)cc(OC)c3c2=O)cc1	12.1
COc1cc(OC)c2c(=O)c(O)c(-c3ccc(OC)c(OC)c3)oc2c1	3.3
COc1cc(O)c2c(=O)c(OC)c(-c3ccc(OC)c(OC)c3)oc2c1 [RETUSIN]	13
COc1cc(OC)c2c(=O)c(OC(=O)c3cc(OC)c(OC)c(OC)c3)c(-c3ccc(OC)c(OC)c3)oc2c1	5.8
